Key:
[1] = Plasma glucose-lowering activity at a dosage of 0.005% in the diet in KKA(y) mice.; format: functional, Mus musculus
In short: (§1)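 KKAy mice (9–13 weeks old), five per group, grouped by blood glucose after 3 d on powdered CE-2 chow. Dietary admixture at 0.001, 0.005 or 0.01% for 4 d, food and water ad libitum. Orbital-vein plasma glucose measured enzymatically and expressed as maximum percent reduction versus control; Dunnett's test.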

[2] = Plasma lipid-lowering activity at a dosage of 0.01% in the diet in KKAy mice; format: functional, Mus musculus
In short: (§2)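 KKAy mice (9–13 weeks old), five per group, on powdered CE-2 diet containing compound at 0.001, 0.005 or 0.01% for 4 d. Plasma triglyceride from orbital-vein blood measured enzymatically and reported as maximum percent reduction from control; Dunnett's test; less than 10% reduction flagged.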

[3] = Plasma lipid-lowering activity at a dosage of 0.005% in the diet in KKA(y) mice.; format: functional, Mus musculus; in short: as §2
RXR alpha/PPAR gamma = biological target: T1, RXR alpha/PPAR gamma (Homo sapiens, UniProt P19793+P37231); assay: Transcriptional activation in COS cells expressing PPAR gamma and RXR alpha
T1 sequence (P37231 whole entry): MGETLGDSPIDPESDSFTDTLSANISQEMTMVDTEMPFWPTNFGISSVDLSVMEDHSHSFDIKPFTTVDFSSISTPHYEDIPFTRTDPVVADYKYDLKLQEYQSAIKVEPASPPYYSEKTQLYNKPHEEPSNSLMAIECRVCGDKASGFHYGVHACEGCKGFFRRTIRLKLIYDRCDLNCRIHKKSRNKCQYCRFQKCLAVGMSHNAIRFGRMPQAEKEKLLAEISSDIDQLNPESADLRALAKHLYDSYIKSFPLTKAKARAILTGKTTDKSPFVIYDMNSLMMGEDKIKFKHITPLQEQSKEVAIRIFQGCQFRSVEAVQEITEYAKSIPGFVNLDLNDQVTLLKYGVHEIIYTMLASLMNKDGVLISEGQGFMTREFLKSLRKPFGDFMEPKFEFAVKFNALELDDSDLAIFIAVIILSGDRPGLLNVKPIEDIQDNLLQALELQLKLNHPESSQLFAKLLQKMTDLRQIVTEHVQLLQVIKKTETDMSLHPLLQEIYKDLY
T1 sequence (P19793 whole entry): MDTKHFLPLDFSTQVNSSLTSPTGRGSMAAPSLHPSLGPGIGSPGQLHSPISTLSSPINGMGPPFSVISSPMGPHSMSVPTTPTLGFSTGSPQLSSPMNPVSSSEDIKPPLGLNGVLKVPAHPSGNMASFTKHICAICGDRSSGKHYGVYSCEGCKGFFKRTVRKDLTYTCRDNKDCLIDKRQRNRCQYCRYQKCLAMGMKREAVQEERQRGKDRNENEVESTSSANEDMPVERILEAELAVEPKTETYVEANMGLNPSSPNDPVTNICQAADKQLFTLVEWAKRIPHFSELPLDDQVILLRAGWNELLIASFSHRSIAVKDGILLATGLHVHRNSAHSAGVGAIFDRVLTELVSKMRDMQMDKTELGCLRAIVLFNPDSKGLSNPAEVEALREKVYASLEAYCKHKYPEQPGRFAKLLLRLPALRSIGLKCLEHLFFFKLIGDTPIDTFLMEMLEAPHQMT

[4] = Plasma glucose-lowering activity at a dosage of 0.001% in the diet in KKAy mice; format: functional, Mus musculus; in short: as §1
[5] = Plasma lipid-lowering activity at a dosage of 0.001% in the diet in KKAy mice; format: functional, Mus musculus; in short: as §2
Rattus norvegicus [6] = species: Rattus norvegicus; assay: Effective dose for 25% reduction in plasma glucose-lowering activity in Wistar fatty rats; format: functional
In short: (§3)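 Wistar fatty rats (10–15 weeks old), five per group, allocated by plasma glucose and triglyceride. Oral dosing by stomach tube once daily for 6 d at three doses, suspended in 0.5% methyl cellulose; CE-2 pellets and water ad libitum. Tail-vein plasma glucose measured; ED25 taken from the three-dose response by linear regression.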

Rattus norvegicus [7] = assay: Plasma concentrations of R(+)-64 at a dose of 1 mg/kg in Jc1SD rats after intravenous administration after 30 min; format: functional, organism-based; set-up: dose 1 mg/kg
Rattus norvegicus [8] = assay: Plasma concentrations of S(-)-64 at a dose of 1 mg/kg in Jc1SD rats after intravenous administration after 5 min; format: functional, organism-based; set-up: dose 1 mg/kg
Rattus norvegicus [9] = assay: Plasma concentrations of S(-)-64 at a dose of 1 mg/kg in Jc1SD rats after intravenous administration after 60 min; format: functional, organism-based; set-up: dose 1 mg/kg
Rattus norvegicus [10] = assay: Plasma concentrations of R(+)-64 at a dose of 1 mg/kg in Jc1SD rats after intravenous administration after 60 min; format: functional, organism-based; set-up: dose 1 mg/kg
Rattus norvegicus [11] = assay: Plasma concentrations of R(+)-64 at a dose of 1 mg/kg in Jc1SD rats after intravenous administration after 5 min; format: functional, organism-based; set-up: dose 1 mg/kg
Rattus norvegicus [12] = assay: Plasma concentrations of S(-)-64 at a dose of 1 mg/kg in Jc1SD rats after intravenous administration after 10 min; format: functional, organism-based; set-up: dose 1 mg/kg
Rattus norvegicus [13] = assay: Plasma concentrations of R(+)-64 at a dose of 1 mg/kg in Jc1SD rats after intravenous administration after 10 min; format: functional, organism-based; set-up: dose 1 mg/kg
Rattus norvegicus [14] = assay: Plasma concentrations of R(+)-64 at a dose of 1 mg/kg in Jc1SD rats after intravenous administration after 15 min; format: functional, organism-based; set-up: dose 1 mg/kg
Rattus norvegicus [15] = assay: Plasma concentrations of S(-)-64 at a dose of 1 mg/kg in Jc1SD rats after intravenous administration after 15 min; format: functional, organism-based; set-up: dose 1 mg/kg
Rattus norvegicus [16] = assay: Plasma concentrations of R(+)-64 at a dose of 1 mg/kg in Jc1SD rats after intravenous administration after 120 min; format: functional, organism-based; set-up: dose 1 mg/kg
Rattus norvegicus [17] = assay: Plasma concentrations of S(-)-64 at a dose of 1 mg/kg in Jc1SD rats after intravenous administration after 30 min; format: functional, organism-based; set-up: dose 1 mg/kg
Rattus norvegicus [18] = species: Rattus norvegicus; assay: Effective dose for 25% reduction in glucose-lowering activity in Wistar fatty rats; format: functional; in short: as §3
Mus musculus = species: Mus musculus; assay: Effective dose for 25% reduction in plasma glucose-lowering activity of KKAy mice; format: functional
In short: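 KKAy mice (9–13 weeks old), five per group, allocated by blood glucose after 3 d on powdered CE-2 chow. Compounds given as dietary admix at three levels chosen from first screening, 4 d ad libitum. Orbital-vein plasma glucose assayed enzymatically. Dose in mg/kg/d computed from food intake and body weight; ED25 derived by linear regression.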

[19] = Rattus norvegicus, Plasma, read-out: ED25

| SMILES | Activity [1] | Activity [3] | EC50 (RXR alpha/PPAR gamma) | Activity [4] | Activity [5] | ED25 (Rattus norvegicus [6]; [19]) | also measured |
| --- | --- | --- | --- | --- | --- | --- | --- |
| Cc1oc(-c2ccccc2)nc1COc1ccccc1CCCC1OC(=O)NC1=O (stereo unspecified) | 11 | – | – | – | – | – | Activity [2]: 33 |
| Cc1sc(-c2ccccc2)nc1COc1ccc(CCCC2OC(=O)NC2=O)cc1 (stereo unspecified) | 43 | 58 | 813 nM | 15 | 17 | 0.5 mg/kg/day | – |
| COc1cc(CCCC2OC(=O)NC2=O)ccc1OCc1nc(-c2ccco2)oc1C (stereo in doubt; (+)-64) | – | – | – | – | – | – | Concentration (Rattus norvegicus [7]): 4.78 µg/mL; Concentration (Rattus norvegicus [8]): 0.02 µg/mL; Concentration (Rattus norvegicus [9]): 0.02 µg/mL; Concentration (Rattus norvegicus [10]): 3.19 µg/mL; Concentration (Rattus norvegicus [11]): 6.46 µg/mL; Concentration (Rattus norvegicus [12]): 0.02 µg/mL; Concentration (Rattus norvegicus [13]): 6.06 µg/mL; Concentration (Rattus norvegicus [14]): 5.13 µg/mL; Concentration (Rattus norvegicus [15]): 0.02 µg/mL; Concentration (Rattus norvegicus [16]): 1.46 µg/mL; Concentration (Rattus norvegicus [17]): 0.02 µg/mL |
| COc1cc(CCCC2OC(=O)NC2=O)ccc1OCc1nc(-c2ccco2)oc1C (single isomer, unassigned; (-)) | <10 | – | 35.4 nM | – | < 10 | – | ED25 (Rattus norvegicus [6]): 0.362 mg/kg/day |
| Cc1oc(-c2ccccc2)nc1COc1cccc(CCCC2OC(=O)NC2=O)c1 (stereo unspecified) | 32 | – | – | – | – | – | Activity [2]: 47 |
| Cc1sc(-c2ccccc2)nc1COc1ccc(CCCC2OC(=O)NC2=O)cc1 (single isomer, unassigned; (-)) | – | – | > 1000 nM | – | – | – | ED25 (Rattus norvegicus [18]): 3 mg/kg/day |
| Cc1oc(-c2ccccc2)nc1COc1ccc(CCCC2OC(=O)NC2=O)cc1 (stereo unspecified) | 61 | 83 | 119 nM | 53 | 55 | 0.078 mg/kg/day | ED25 (Mus musculus): 0.402 mg/kg/day |
| Cc1oc(-c2ccccc2)nc1COc1ccc(CCC2OC(=O)NC2=O)cc1 (stereo unspecified) | 63 | 60 | – | 28 | 13 | – | ED25 (Mus musculus): 1.31 mg/kg/day |
| Cc1oc(-c2ccc3ccccc3c2)nc1COc1ccc(CCCC2OC(=O)NC2=O)cc1 (stereo unspecified) | 55 | 72 | 29.3 nM | 45 | 40 | 0.178 mg/kg/day | – |
| Cc1oc(-c2ccccc2)nc1COc1ccc(CCCC2OC(=O)NC2=O)cn1 (stereo unspecified) | 54 | 82 | 16.5 nM | 53 | 69 | 0.048 mg/kg/day | – |
